Laboratory results taken from ChEMBL document CHEMBL1687886, “N-cyclic bay-substituted perylene G-quadruplex ligands have selective antiproliferative effects on cancer cells and induce telomere damage” (J Med Chem, 2011).
Activity calls are given as the source filed them. The calls are words filed in the database; no cut-off is given here.

Columns and labels:
[1] = system: PC-3; test: Antiproliferative activity against human PC3 after 2 to 8 days by trypan blue assay; format: functional, cell-based
Procedure, shortened: (§1)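 Cells seeded at 5 ×10^4 per dish; compounds freshly dissolved and added to the medium 24 h after plating, at 0.5 μM or 3 μM (3 μM only for one derivative). Cell number by Coulter counting and viability by trypan blue exclusion daily, day 1 to day 8. Growth inhibition of treated vs untreated cells calculated at days 2, 4, 6 and 8. Representative experiments in quintuplicate, SD shown.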

[2] = system: Nucleic Acid; test: Binding affinity to human 21-TT G-quadruplex DNA structure assessed as first step association constant by electrospray ionization mass spectrometry; format: nucleic-acid assay
Procedure, shortened: (§2)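 ESI-MS in 150 mM ammonium acetate; DNA 5 μM final (per duplex or quadruplex unit); ligand at drug/DNA ratios 0.5 to 4. Methanol (15%) added just before injection, after binding equilibrium. K1 and K2 for 1:1 and 2:1 complexes, and % bound DNA, taken from relative peak intensities assuming equal response factors. At least three repeats.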

[3] = system: Nucleic Acid; test: Binding affinity to human 21-TT G-quadruplex DNA structure assessed as second step association constant by electrospray ionization mass spectrometry; format: nucleic-acid assay; procedure, shortened: as §2
[4] = system: Nucleic Acid; test: Binding affinity to human DK66 duplex DNA structure assessed as first step association constant by electrospray ionization mass spectrometry; format: nucleic-acid assay; procedure, shortened: as §2
[5] = system: Nucleic Acid; test: Binding affinity to human DK66 duplex DNA structure assessed as second step association constant by electrospray ionization mass spectrometry; format: nucleic-acid assay; procedure, shortened: as §2
[6] = system: Nucleic Acid; test: Stabilization of 21-mer human F21T G4-telomeric quadruplex assessed as change in melting temperature at 1 uM by FRET assay; format: nucleic-acid assay
[7] = system: Nucleic Acid; test: Binding affinity to human 21-TT G-quadruplex DNA structure assessed as bound DNA at 5:5 DNA to drug ratio by electrospray ionization mass spectrometry; format: nucleic-acid assay; procedure, shortened: as §2
[8] = system: Nucleic Acid; test: Binding affinity to human DK66 duplex DNA structure assessed as bound DNA at 5:20 DNA to drug ratio by electrospray ionization mass spectrometry; format: nucleic-acid assay; procedure, shortened: as §2
[9] = system: Nucleic Acid; test: Binding affinity to human 21-TT G-quadruplex DNA structure at 1:1 DNA to calf thymus DNA ratio by competitive inhibition assay; format: nucleic-acid assay; set-up: concentration or dose not given beside the values
Procedure, shortened: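 ESI-MS competition: quadruplex DNA and ligand each 5 μM final, plus calf thymus DNA at duplex/quadruplex ratios 1 and 5 (by phosphate concentration), in ammonium acetate. Percentage bound quadruplex and normalized bound quadruplex (N%) measured by mass spectrometry. SD over at least three independent experiments.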

[10] = system: BJ; test: Induction of DNA damage response in human BJ cells expressing SV40 early region EHLT assessed as phosphorylation of gamma H2AX at 0.25 uM after 24 hrs by immunofluorescence method; format: functional, cell-based
Procedure, shortened: (§3)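 BJ-EHLT and BJ-hTERT fibroblasts exposed to a range of concentrations for 24 h. Fixed in 2% formaldehyde, permeabilized in 0.25% Triton X-100, immunostained for γ-H2AX and 53BP1. Percentage of positive cells scored. Three independent experiments, SD.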

[11] = system: BJ; test: Induction of DNA damage response in human BJ cells expressing SV40 early protein EHLT assessed as accumulation of gamma-H2AX foci in S-phase by Hoechst staining based Leica deconvolution microscopic analysis; format: functional
Procedure, shortened: (§4)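 BJ-EHLT cells co-immunostained for γ-H2AX and PCNA, nuclei counterstained with Hoechst, imaged by deconvolution microscopy. Percentages of γ-H2AX+/PCNA− and γ-H2AX+/PCNA+ nuclei scored. Mean of three independent experiments.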

[12] = system: BJ; test: Induction of DNA damage response in human BJ cells expressing SV40 early protein EHLT assessed as accumulation of PCNA in S-phase by Hoechst staining based Leica deconvolution microscopic analysis; format: functional, cell-based; procedure, shortened: as §4
[13] = system: BJ; test: Delocalization of POT1 protein from […] in human BJ cells expressing SV40 early protein EHLT after 24 hrs by chromatin immunoprecipitation assay; format: functional, cell-based
Procedure, shortened: (§5)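 BJ-EHLT cells treated 24 or 72 h. Formaldehyde-crosslinked chromatin immunoprecipitated with anti-TRF1, anti-TRF2 or anti-POT1; β-actin antibody as negative control. Precipitates blotted and probed for telomeric repeats (ALU probe as nonspecific). Densitometry gives percentage of precipitated DNA relative to input (10% and 1%). Four independent experiments, SD.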

[14] = system: BJ; test: Delocalization of POT1 protein from […] in human BJ cells expressing SV40 early protein EHLT after 72 hrs by chromatin immunoprecipitation assay; format: functional, cell-based; procedure, shortened: as §5
[15] = system: BJ; test: Delocalization of TRF2 protein from […] in human BJ cells expressing SV40 early protein EHLT by chromatin immunoprecipitation assay; format: functional, cell-based; procedure, shortened: as §5
[16] = system: BJ; test: Antiproliferative activity against human BJ cells expressing SV40 early region EHLT at 0.5 uM after 24 hrs by Coulter counter method; format: functional, cell-based; conditions: TDE = time-dependent effect, in the assay text read “after 2 to 8 days” for “after 24 hrs”; procedure, shortened: as §1
[17] = system: BJ; test: Growth inhibition of human BJ cells expressing SV40 early region EHLT at 0.5 uM on day 8 by trypan blue assay; format: functional; conditions: 192 h, read-out: GI; procedure, shortened: as §1
[18] = system: BJ; test: Cell cycle arrest in human BJ cells expressing TERT assessed as accumulation at G0/G1 stage at 0.5 uM after 24 hrs by propidium iodide staining based flow cytometry (reference value: 61%); format: ADME
[19] = system: BJ; test: Cell cycle arrest in human BJ cells expressing TERT assessed as accumulation at G2/M stage at 0.5 uM after 24 hrs by propidium iodide staining based flow cytometry (reference value: 17%); format: ADME
[20] = system: BJ; test: Cell cycle arrest in human BJ cells expressing TERT assessed as accumulation at G0/G1 stage at 0.5 uM after 48 hrs by propidium iodide staining based flow cytometry (reference value: 80%); format: ADME
[21] = system: BJ; test: Cell cycle arrest in human BJ cells expressing TERT assessed as accumulation at S stage at 0.5 uM after 48 hrs by propidium iodide staining based flow cytometry (reference value: 12%); format: ADME
[22] = system: BJ; test: Cell cycle arrest in human BJ cells expressing TERT assessed as accumulation at G0/G1 stage at 0.5 uM after 72 hrs by propidium iodide staining based flow cytometry (reference value: 83%); format: ADME
[23] = system: BJ; test: Cell cycle arrest in human BJ cells expressing TERT assessed as accumulation at G2/M stage at 0.5 uM after 72 hrs by propidium iodide staining based flow cytometry (reference value: 5%); format: ADME
[24] = system: BJ; test: Cell cycle arrest in human BJ cells expressing TERT assessed as accumulation at G0/G1 stage at 0.5 uM after 96 hrs by propidium iodide staining based flow cytometry (reference value: 86%); format: ADME
[25] = system: BJ; test: Cell cycle arrest in human BJ cells expressing TERT assessed as accumulation at S stage at 0.5 uM after 96 hrs by propidium iodide staining based flow cytometry (reference value: 9%); format: ADME
[26] = system: BJ; test: Cell cycle arrest in human BJ cells expressing TERT assessed as accumulation at G2/M stage at 0.5 uM after 96 hrs by propidium iodide staining based flow cytometry (reference value: 4%); format: ADME
[27] = system: HT-29; test: Cytotoxicity against human HT-29 cells after 4 days by clonogenic assay relative to control; format: functional, cell-based; conditions: HT-29, 96 h
Procedure, shortened: (§6)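 Clonogenic survival: cells seeded at 2 × 10^5 per dish and exposed for 4 days to 0.5-2 μM. Surviving fraction taken as absolute survival of treated over control. Four experiments, each in triplicate; mean with SD.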

[28] = system: M14; test: Cytotoxicity against human M14 cells after 4 days by clonogenic assay relative to control; format: functional, cell-based; conditions: M14, 96 h; procedure, shortened: as §6
[29] = system: BJ; test: Induction of DNA damage response in human BJ cells expressing human TERT assessed as phosphorylation of gamma H2AX at 1 uM after 24 hrs by immunofluorescence; format: functional, cell-based; procedure, shortened: as §3

log Ks [2]: 5.8 | log Ks [3]: 5 | log Ks [4]: 3.9 | log Ks [5]: 4.2 | ΔTm [6]: 23 °C | Activity [7]: 56% | Activity [8]: 21% | Activity [9]: 47% | Activity [18]: 62.8% | Activity [19]: 16.1% | Activity [20]: 78.4% | Activity [21]: 14% | Activity [22]: 87.3% | Activity [23]: 5.1% | Activity [24]: 96.3% | Activity [25]: 1.5% | Activity [26]: 2.2%
Structure (SMILES): O=C1c2ccc3c4ccc5c6c(cc(N7CCCCC7)c(c7ccc(c2c37)C(=O)N1CCOCCN1CCCCC1)c64)C(=O)N(CCOCCN1CCCCC1)C5=O
Activity [1]: Active | Activity [10]: Active | Activity [11]: 80% | Activity [12]: Active | Activity [13]: Active | Activity [14]: Active | Activity [15]: inactive | Activity [16]: tde | inhibition of growth at 0.5 µM [17]: 50% | IC50 [27]: 1.1 µM | IC50 [28]: 0.8 µM | Activity [29]: inactive
